In article PMC3698760 (Journal of the American Heart Association: Cardiovascular …, 2013):

Tests used:
ABCA1 = ABCA1 (Homo sapiens, UniProt O95477); assay: Probucol-inhibitable, ABCA1-specific cholesterol efflux in A172 cells; format: cell-based; conditions: probucol 10 μmol/L
Method in brief: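 A172 glioblastoma cells, labelled with ³H-cholesterol, were held in serum-free 0.2% BSA medium with 5 μmol/L T0901317 and 5 μmol/L 9-cis-retinoic acid. Cells were exposed for 4 h to 20 μg/mL acceptor, with or without 10 μmol/L probucol. ABCA1-dependent efflux was taken as the probucol-inhibitable fraction.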

Circular dichroism = format: physicochemical; conditions: CD spectra in water, 200 to 260 nm
Method in brief: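 Spectra of peptides and human apoA-I (17.8 to 178 μmol/L) recorded at 25°C in a thermostatted quartz cell with 0.1 mm path length, scanning 200–260 nm. Results expressed as mean residue ellipticity (deg cm² dmol⁻¹).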

[1] = tested on: apoE−/− mice fed a high‐fat diet; assay: Aortic atherosclerotic lesion formation, 16-week treatment; format: in vivo; conditions: scrambled FAMP i.p. 3 times per week, 16 weeks; Oil Red O; mean±SD
Method in brief: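 Male apoE−/− mice, bought at six weeks, fed a high-fat diet (0.5% cholesterol, 10% fat) and dosed i.p. 3 times per week for 16 weeks: test peptide at 10 or 50 mg/kg per day, or scrambled peptide. Whole aortas were then stained with Oil Red O. Lesion area was scored by image analysis as percentage of aorta from ascending aorta to abdominal bifurcation.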

apoE‐deficient mice [2] = assay: Plasma lipid profiles by enzymatic assay, 16-week treatment; format: in vivo; conditions: scrambled peptides i.p. 16 weeks, n=7; high-fat-fed apoE-deficient mice; mean±SD
Method in brief: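 Overnight-fasting plasma taken after 16 weeks from 19 of 23 high-fat-fed apoE−/− mice. Dosing was i.p. 3 times weekly with scrambled peptide or test peptide at 10 or 50 mg/kg per day. Total cholesterol, triglyceride and HDL cholesterol were measured by enzymatic assay; mean±SD.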

apoE‐deficient mice [3] = assay: Plasma lipoprotein profiles analyzed by HPLC, 16-week treatment; format: in vivo; conditions: scrambled peptides i.p. 16 weeks, n=7, mean±SD
Method in brief: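 Plasma from apoE−/− mice after 16-week i.p. dosing (3 times weekly) was separated by HPLC into 20 particle-size subfractions. Each subfraction was assayed enzymatically for total cholesterol, free cholesterol, triglycerides and phospholipids; mean±SD.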

A172 human glioblastoma = assay: Cellular cholesterol efflux in A172 human cells; format: cell-based; conditions: 4 hours
Method in brief: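 A172 human glioblastoma cells were grown in DMEM with 10% FBS and antibiotics, then labelled with ³H‑cholesterol. Efflux ran in serum‑free medium with 0.2% BSA, 5 μmol/L T0901317 and 5 μmol/L 9‑cis‑retinoic acid, with or without 10 μmol/L probucol. Acceptor was human apoA‑I or test peptide at 20 μg/mL, or a molar dose series, for 4 h. n=4–5; mean±SD.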

[4] = tested on: monocyte‐derived macrophages from an ABCA1‐deficient Tangier disease patient; format: cell-based, human; conditions: 20 μg/mL, 4 hours, n=4
Method in brief: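 Peripheral blood monocyte‑derived macrophages came from a healthy volunteer and a Tangier disease patient, with ethics approval and written consent. Cells were isolated by Lymphoprep density separation and labelled with ³H‑cholesterol. Efflux was run in serum‑free 0.2% BSA medium with or without 20 μg/mL human apoA‑I or test peptide for 4 h. n=4; mean±SD.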

Chain of ABCA1 (O95477 whole entry): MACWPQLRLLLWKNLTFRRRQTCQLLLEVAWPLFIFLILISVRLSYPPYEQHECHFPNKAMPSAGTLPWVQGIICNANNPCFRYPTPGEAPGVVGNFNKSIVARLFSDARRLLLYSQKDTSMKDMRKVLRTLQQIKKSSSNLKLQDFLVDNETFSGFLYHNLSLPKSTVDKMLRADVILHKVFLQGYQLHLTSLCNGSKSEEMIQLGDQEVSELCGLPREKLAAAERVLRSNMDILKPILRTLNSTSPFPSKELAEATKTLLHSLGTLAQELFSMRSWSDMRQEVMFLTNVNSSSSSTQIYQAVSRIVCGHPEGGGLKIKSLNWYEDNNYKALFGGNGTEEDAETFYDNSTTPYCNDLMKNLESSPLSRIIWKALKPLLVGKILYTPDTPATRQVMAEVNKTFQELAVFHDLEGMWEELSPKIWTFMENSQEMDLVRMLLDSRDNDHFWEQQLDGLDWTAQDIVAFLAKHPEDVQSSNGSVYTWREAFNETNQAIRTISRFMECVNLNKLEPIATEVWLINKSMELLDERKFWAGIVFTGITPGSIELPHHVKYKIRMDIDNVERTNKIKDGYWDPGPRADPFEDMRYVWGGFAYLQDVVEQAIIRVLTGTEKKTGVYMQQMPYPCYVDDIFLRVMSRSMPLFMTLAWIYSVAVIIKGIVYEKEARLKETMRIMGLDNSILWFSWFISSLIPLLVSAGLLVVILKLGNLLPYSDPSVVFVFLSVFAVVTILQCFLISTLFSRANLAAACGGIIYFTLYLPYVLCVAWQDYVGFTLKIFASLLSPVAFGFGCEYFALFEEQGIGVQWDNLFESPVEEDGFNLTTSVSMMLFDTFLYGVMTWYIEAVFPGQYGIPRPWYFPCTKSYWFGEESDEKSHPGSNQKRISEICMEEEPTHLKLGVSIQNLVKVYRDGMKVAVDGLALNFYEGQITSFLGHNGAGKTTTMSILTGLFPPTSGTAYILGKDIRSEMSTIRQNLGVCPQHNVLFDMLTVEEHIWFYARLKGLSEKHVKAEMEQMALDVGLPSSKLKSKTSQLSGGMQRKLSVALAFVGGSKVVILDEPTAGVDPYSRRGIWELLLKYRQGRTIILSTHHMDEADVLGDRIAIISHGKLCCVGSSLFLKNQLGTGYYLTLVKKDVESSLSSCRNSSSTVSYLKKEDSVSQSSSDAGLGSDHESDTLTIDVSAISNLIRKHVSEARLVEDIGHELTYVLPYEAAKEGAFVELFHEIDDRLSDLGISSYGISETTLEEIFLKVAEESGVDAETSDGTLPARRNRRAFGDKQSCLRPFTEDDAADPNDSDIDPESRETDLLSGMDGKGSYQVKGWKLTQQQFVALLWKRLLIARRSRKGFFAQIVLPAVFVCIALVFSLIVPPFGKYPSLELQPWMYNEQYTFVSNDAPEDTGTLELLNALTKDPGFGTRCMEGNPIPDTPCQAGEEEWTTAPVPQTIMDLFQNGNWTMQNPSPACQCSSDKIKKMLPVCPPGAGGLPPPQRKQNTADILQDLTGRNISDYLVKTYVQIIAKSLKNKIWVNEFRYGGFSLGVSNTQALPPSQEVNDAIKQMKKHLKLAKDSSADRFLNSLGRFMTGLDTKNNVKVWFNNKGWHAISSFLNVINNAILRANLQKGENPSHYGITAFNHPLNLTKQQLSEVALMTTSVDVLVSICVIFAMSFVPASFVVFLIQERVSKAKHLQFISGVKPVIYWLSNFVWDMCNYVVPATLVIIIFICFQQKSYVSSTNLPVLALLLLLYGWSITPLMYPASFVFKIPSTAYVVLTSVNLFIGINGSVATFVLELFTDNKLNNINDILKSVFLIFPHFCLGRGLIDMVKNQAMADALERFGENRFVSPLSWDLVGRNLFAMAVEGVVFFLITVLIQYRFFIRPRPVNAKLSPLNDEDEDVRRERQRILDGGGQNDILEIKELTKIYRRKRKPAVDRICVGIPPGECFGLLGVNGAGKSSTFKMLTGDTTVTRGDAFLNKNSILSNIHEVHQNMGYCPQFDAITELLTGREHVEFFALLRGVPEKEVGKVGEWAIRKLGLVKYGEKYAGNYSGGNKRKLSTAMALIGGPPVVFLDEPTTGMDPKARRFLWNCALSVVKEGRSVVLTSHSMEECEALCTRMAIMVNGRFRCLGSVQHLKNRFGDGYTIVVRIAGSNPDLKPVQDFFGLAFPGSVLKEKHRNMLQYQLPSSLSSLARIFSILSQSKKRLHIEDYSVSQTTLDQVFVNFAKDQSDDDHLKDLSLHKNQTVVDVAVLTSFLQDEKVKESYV

## Ac-DWFKAFYDKVAEKFKEAF-NH2 [L‐4F, reference compound]
ABCA1
  percentage of probucol‐inhibitable, ABCA1‐specific cholesterol efflux: much more unspecific cholesterol efflux compared with FAMP5

## H-ALEHLFTLSEKALKALEDLLKKLL-OH [FAMP2]
Circular dichroism
  α‐helical conformation (CD spectra): formed strong α‐helical conformations

## H-ATEFLHLLLLKLLKKKEDELLAYA-OH [Scrambled FAMP, reference compound]
[1]
  relative surface area of aortic plaque lesions: 31.3±8.9%
apoE‐deficient mice [2]
  HDL Cholesterol: 12.6 ± 4.8 mg/dL
  Total Cholesterol: 1373.9 ± 499.2 mg/dL
  Triglyceride: 119.9 ± 21.7 mg/dL
apoE‐deficient mice [3]
  Cholesterol, CM (>80 nm): 106.2 ± 47.8 mg/dL
  Cholesterol, HDL (8 to 16 nm): 23.0 ± 4.5 mg/dL
  Cholesterol, HDL Subfractions Intermediate Particles: 12.0 ± 3.4 mg/dL
  Cholesterol, HDL Subfractions Large Particles: 7.2 ± 1.5 mg/dL
  Cholesterol, HDL Subfractions Small Particles: 3.8 ± 0.5 mg/dL
  Cholesterol, LDL (16 to 30 nm): 165.3 ± 25.4 mg/dL
  Cholesterol, VLDL (30 to 80 nm): 423.7 ± 96.1 mg/dL
  Free cholesterol, CM (>80 nm): 44.9 ± 20.5 mg/dL
  Free cholesterol, HDL (8 to 16 nm): 12.5 ± 1.4 mg/dL
  Free cholesterol, HDL Subfractions Intermediate Particles: 5.1 ± 0.5 mg/dL
  Free cholesterol, HDL Subfractions Large Particles: 5.7 ± 1.1 mg/dL
  Free cholesterol, HDL Subfractions Small Particles: 1.7 ± 0.2 mg/dL
  Free cholesterol, LDL (16 to 30 nm): 80.9 ± 10.1 mg/dL
  Free cholesterol, VLDL (30 to 80 nm): 179.8 ± 35.9 mg/dL
  Phospholipids, CM (>80 nm): 53.0 ± 22.3 mg/dL
  Phospholipids, HDL (8 to 16 nm): 45.5 ± 10.3 mg/dL
  Phospholipids, HDL Subfractions Intermediate Particles: 28.1 ± 7.4 mg/dL
  Phospholipids, HDL Subfractions Large Particles: 12.4 ± 3.3 mg/dL
  Phospholipids, HDL Subfractions Small Particles: 5.0 ± 1.7 mg/dL
  Phospholipids, LDL (16 to 30 nm): 133.6 ± 20.5 mg/dL
  Phospholipids, VLDL (30 to 80 nm): 228.2 ± 40.0 mg/dL
  Triglyceride, CM (>80 nm): 13.9 ± 7.5 mg/dL
  Triglyceride, HDL (8 to 16 nm): 3.3 ± 0.8 mg/dL
  Triglyceride, HDL Subfractions Intermediate Particles: 1.5 ± 0.5 mg/dL
  Triglyceride, HDL Subfractions Large Particles: 0.6 ± 0.2 mg/dL
  Triglyceride, HDL Subfractions Small Particles: 1.1 ± 0.3 mg/dL
  Triglyceride, LDL (16 to 30 nm): 12.3 ± 4.2 mg/dL
  Triglyceride, VLDL (30 to 80 nm): 33.8 ± 7.7 mg/dL

## H-ATEHLSTLSEKAKPALEDLLKKLL-OH [FAMP4]
Circular dichroism
  α‐helical conformation (CD spectra): but not FAMP4, formed strong α‐helical conformations

## human apoA‐I: Human apoA‐I purchased from Calbiochem, 243–amino acid major HDL protein
A172 human glioblastoma; A172 cells
  concentration adequate for a saturating effect on cholesterol efflux: 20 µg/mL
A172 human glioblastoma; probucol 10 μmol/L, 20 μg/mL
  effect of ABCA1 inactivation (probucol) on peptide-mediated cholesterol efflux: drastically inhibited
[4]
  cholesterol efflux in Tangier disease macrophages vs healthy subject: suppressed
